Measurements as given in ChEMBL document CHEMBL4265962, “Pyrrolidine nucleoside bisphosphonates as antituberculosis agents targeting hypoxanthine-guanine phosphoribosyltransferase” (Eur J Med Chem, 2018).
≈ marks a conversion by molar mass, not a printed value.

Experiments:
[1] = molecular target: T1, Hypoxanthine-guanine phosphoribosyltransferase (Mycobacterium tuberculosis (strain ATCC 25618 / H37Rv), UniProt P9WHQ9); test: Inhibition of Mycobacterium tuberculosis recombinant N-terminal 6His-tagged HGPRT expressed in Escherichia coli BL21 (DE3) using fixed concentration of guanine and variable concentrations of PRib-PP as substrate by spectrophotometric analysis
T1 sequence (P9WHQ9 whole entry): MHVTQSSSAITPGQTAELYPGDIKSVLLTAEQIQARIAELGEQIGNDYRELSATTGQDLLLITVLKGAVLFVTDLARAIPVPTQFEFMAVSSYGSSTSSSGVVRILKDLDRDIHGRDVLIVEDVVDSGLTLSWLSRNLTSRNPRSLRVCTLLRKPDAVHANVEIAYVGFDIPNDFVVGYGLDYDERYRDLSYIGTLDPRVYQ
How it was run: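 Recombinant MtHGPRT, stored in 0.1 M Tris-HCl, 12 mM MgCl2, pH 7.4 with 200 μM PRib-PP at -80 °C. Continuous spectrophotometric assay following guanine to GMP at 257.5 nm in 0.01 M phosphate, 12 mM MgCl2, pH 7.4.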

[2] = Ratio of Ki for Mycobacterium tuberculosis recombinant N-terminal 6His-tagged HGPRT expressed in Escherichia coli BL21 (DE3) to Ki for human HGPRT
[3] = molecular target: T2, Hypoxanthine-guanine phosphoribosyltransferase (Homo sapiens, UniProt P00492); test: Inhibition of human HGPRT using fixed concentration of guanine and variable concentrations of PRib-PP as substrate by spectrophotometric analysis
T2 sequence (P00492 whole entry): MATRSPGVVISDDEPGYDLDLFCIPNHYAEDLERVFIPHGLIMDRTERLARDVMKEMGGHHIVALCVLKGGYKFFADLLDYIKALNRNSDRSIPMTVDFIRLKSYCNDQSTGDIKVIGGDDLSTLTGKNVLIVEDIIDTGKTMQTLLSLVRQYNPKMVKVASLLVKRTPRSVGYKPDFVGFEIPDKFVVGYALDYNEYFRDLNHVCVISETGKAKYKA

[4] = molecular target: T1, Hypoxanthine-guanine phosphoribosyltransferase; test: Inhibition of Mycobacterium tuberculosis recombinant N-terminal 6His-tagged HGPRT expressed in Escherichia coli BL21 (DE3) using fixed concentration of guanine and variable concentrations of PRib-PP as substrate in presence of pyrophosphate by spectrophotometric analysis
How it was run: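 Continuous assay of recombinant MtHGPRT at 257.5 nm (guanine to GMP) in 0.01 M phosphate, 12 mM MgCl2, pH 7.4, with 400 μM pyrophosphate added.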

[5] = Cytotoxicity against human A549 cells after 4 days by Coulter counting analysis; type: cell-based
How it was run: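 A549 cells seeded at 7500/well; serially diluted compounds added the next day. After 4 days at 37 °C, cells were trypsinized and counted. CC50 is the concentration that gives 50% inhibition of proliferation relative to no-compound control. It was obtained by extrapolation assuming a semi-log dose-response.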

[6] = tested on: Mycobacterium tuberculosis; test: Antitubercular activity against replicating stage of Mycobacterium tuberculosis H37Rv after 5 days by resazurin dye-based assay; type: functional; settings: 120 h
[7] = molecular target: T2, Hypoxanthine-guanine phosphoribosyltransferase; test: Inhibition of recombinant human HGPRT using fixed concentration of guanine and variable concentrations of PRib-PP as substrate by Hanes plot analysis
[8] = tested on: Mycobacterium tuberculosis; test: Ratio of MIC90 for Mycobacterium tuberculosis H37Rv under hypoxic condition to MIC90 for replicating stage of Mycobacterium tuberculosis H37Rv; type: functional
How it was run: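 Inhibitors were serially diluted, incubated 5 days at 37 °C, then read by fluorescence (ex 530/em 590) for MIC90. The hypoxic arm used a 0.1% O₂ chamber, was read 48 h after resazurin addition, and ran isoniazid controls in parallel.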

[9] = tested on: Mycobacterium tuberculosis; test: Antitubercular activity against Mycobacterium tuberculosis H37Rv after 5 days under hypoxic condition by resazurin dye-based assay; type: functional; settings: 120 h
[10] = tested on: Mycobacterium tuberculosis; test: Antitubercular activity against Mycobacterium tuberculosis H37Rv infected in human THP-1 cells after 4 days by fluorescence based assay; type: functional; settings: 96 h
How it was run: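 THP-1 cells differentiated with 50 ng/ml PMA for 72 h (5×10^5 cells/mL), infected with mCherry-expressing H37Rv at MOI 1:1 for 2 h, washed twice to remove extracellular bacilli.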

Row | Structure (SMILES) | Ki [1] | Ratio Ki [2] | Ki [3] | other results
1 | O=C(CCP(=O)(O)O)N1C[C@@H](n2cnc3c(O)ncnc32)[C@H](OC[C@H](O)P(=O)(O)O)C1 | 200 nM |  |  | 
2 | Nc1nc2c(ncn2[C@@H]2CN(C(=O)CCP(=O)(O)O)C[C@@H]2OCCP(=O)(O)O)c(=O)[nH]1 | 40 nM | 1.3 | 0.03 µM | 
3 | O=C(CCP(=O)(O)O)N1C[C@H](OCCP(=O)(O)O)[C@H](n2cnc3c(O)ncnc32)C1 | 420 nM | 0.7 | 0.6 µM | 
4 | O=P(O)(O)CO[C@H]1CNC[C@H]1n1cnc2c(O)ncnc21 | 88000 nM | 0.3 | 327 µM | Ki [4]: 3000 nM
5 | O=C(CCP(=O)(O)O)N1C[C@@H](n2cnc3c(O)ncnc32)[C@H](OC[C@@H](O)P(=O)(O)O)C1 | 60 nM |  |  | 
6 | Nc1nc2c(ncn2[C@@H]2CN(C(=O)CCP(=O)(O)O)C[C@H]2OC[C@@H](O)P(=O)(O)O)c(=O)[nH]1 | 60 nM | 20 |  | CC50 at 96 h [5]: 132 µM; MIC90 [6]: 14 µM (≈ 6.95 µg/mL); Ki [7]: 3 nM; Ratio [8]: 2; MIC90 [9]: 29 µM (≈ 14.4 µg/mL); MIC90 [10]: 85 µM (≈ 42.2 µg/mL)
7 | Nc1nc2c(ncn2[C@@H]2CNC[C@@H]2OCP(=O)(O)O)c(=O)[nH]1 | 8000 nM | 0.3 | 29 µM | Ki [4]: 740 nM
8 | Nc1nc2c(ncn2[C@@H]2CN(C(=O)CCP(=O)(O)O)C[C@H]2OC[C@H](O)P(=O)(O)O)c(=O)[nH]1 | 130 nM | 16 |  | Ki [7]: 8 nM
